From ChEMBL document CHEMBL4725492, “Dioxane-Linked Amide Derivatives as Novel Bacterial Topoisomerase Inhibitors against Gram-Positive Staphylococcus aureus” (ACS Med Chem Lett, 2020)
Converted amounts (≈) assume the structure as drawn. The source made the active and inactive calls. The rule behind the calls is not given here.

Assays:
[1] = system: Staphylococcus aureus; assay: Antibacterial activity against Staphylococcus aureus USA300 by CLSI based agar dilution method; format: functional
[2] = system: Staphylococcus aureus; assay: Antibacterial activity against Staphylococcus aureus ATCC 29213 by CLSI based agar dilution method; format: functional
[3] = target: Topoisomerase IV (Staphylococcus aureus, UniProt P0C1U9+P0C1S7); assay: (§1) Inhibition of Staphylococcus aureus topoisomerase-4 assessed as reduction in decatenation of kinetoplast DNA agarose gel electrophoresis method; format: protein-complex assay
[4] = target: DNA gyrase (Staphylococcus aureus, UniProt P0A0K8+P20831); assay: Inhibition of Staphylococcus aureus DNA gyrase using relaxed pBR322 as substrate by gel electrophoresis; format: protein-complex assay
[5] = target: T1, DNA gyrase (Staphylococcus aureus) (UniProt P0A0K8+P20831); assay: Inhibition of Staphylococcus aureus DNA gyrase assessed as double-strand break at 20 uM using relaxed pBR322 as substrate by ethidium bromide-based gel electrophoresis; format: protein-complex assay
Outline: (§2)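 S. aureus gyrase-mediated DNA cleavage: compound was incubated with enzyme and DNA, and products were resolved on an ethidium-stained gel into negatively supercoiled, nicked (single-strand break) and linear (double-strand break) forms. Lane fluorescence was corrected for differential band emission. Percent of each form was calculated, and enzyme-only cleavage was subtracted. Concentrations spanned 0.1 nM–200 μM, with a 20 μM single-point screen. Results are mean ± SD or range.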

[6] = system: Staphylococcus aureus; assay: Antibacterial activity against Staphylococcus aureus 3527 by CLSI based agar dilution method; format: functional
[7] = target: T1, DNA gyrase (Staphylococcus aureus); assay: Inhibition of Staphylococcus aureus DNA gyrase assessed as single-strand break at 20 uM using relaxed pBR322 as substrate by ethidium bromide-based gel electrophoresis; format: protein-complex assay; outline: as §2
[8] = system: K562; assay: Growth inhibition of human K562 cells incubated for 48 hrs by sulforhodamine B assay; format: functional
[9] = Growth inhibition of human K/VP.5 cells incubated for 48 hrs by sulforhodamine B assay; format: functional
[10] = system: Staphylococcus aureus; assay: Antibacterial activity against Staphylococcus aureus D83N by CLSI based agar dilution method; format: functional
[11] = target: Voltage-gated inwardly rectifying potassium channel KCNH2 (Homo sapiens, UniProt Q12809); assay: Inhibition of human ERG; settings: for INH: human
[12] = target: T1, DNA gyrase (Staphylococcus aureus); assay: Inhibition of Staphylococcus aureus DNA gyrase assessed as double-strand break at 100 to 200 uM using relaxed pBR322 as substrate by ethidium bromide-based gel electrophoresis; format: protein-complex assay; settings: dose microM 100-200; outline: as §2
[13] = target: T1, DNA gyrase (Staphylococcus aureus); assay: Inhibition of Staphylococcus aureus DNA gyrase assessed as single-strand break at 100 to 200 uM using relaxed pBR322 as substrate by ethidium bromide-based gel electrophoresis; format: protein-complex assay; settings: dose microM 100-200; outline: as §2
[14] = target: Topoisomerase IV (Staphylococcus aureus, UniProt P0C1S7+P0C1U9); assay: as §1; format: protein-complex assay
[15] = target: T1, DNA gyrase (Staphylococcus aureus); assay: Inhibition of Staphylococcus aureus DNA gyrase assessed as double-strand break at upto 100 uM using relaxed pBR322 as substrate by ethidium bromide-based gel electrophoresis; format: protein-complex assay; settings: dose microM <=100; outline: as §2
[16] = target: T1, DNA gyrase (Staphylococcus aureus); assay: Inhibition of Staphylococcus aureus DNA gyrase assessed as single-strand break using relaxed pBR322 as substrate by ethidium bromide-based gel electrophoresis; format: protein-complex assay; outline: as §2
[17] = target: DNA topoisomerase 2-alpha (Homo sapiens, UniProt P11388); assay: Inhibition of human topoisomerase 2alpha
Outline: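 Human topoisomerase IIα decatenation activity was tested at a single concentration of 100 μM and reported as percent inhibition.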

[18] = target: T1, DNA gyrase (Staphylococcus aureus); assay: Inhibition of Staphylococcus aureus DNA gyrase assessed as double-strand break at 100 uM using relaxed pBR322 as substrate by ethidium bromide-based gel electrophoresis; format: protein-complex assay
Outline: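 Gyrase-mediated DNA cleavage reactions with test agent across 0.1–100 μM. Products were resolved on ethidium-stained gels into negatively supercoiled, nicked and linear forms. DSBs were taken as percent of total lane fluorescence in the linear band, correcting for the different emission of supercoiled versus linear and nicked DNA. Cleavage in enzyme-only controls was subtracted.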

| Compound | MIC [1] [µg/mL] | MIC [2] [µg/mL] | IC50 [4] [nM] | MIC [6] [µg/mL] | MIC [10] [µg/mL] | further results |
| --- | --- | --- | --- | --- | --- | --- |
| COc1ccc2nccc(CC[C@H]3OC[C@H](NC(=O)c4cccc(Cl)c4)CO3)c2c1 | 1 (≈ 2.34 µM) | 2 (≈ 4.68 µM) | 320 | 1 (≈ 2.34 µM) | > 32 | IC50 [3]: Not Active; inhibition [5]: inactive; inhibition [7]: Active; INH [8]: <200 µM; INH [9]: 50 µM; INH [11]: > 3 µM |
| O=c1ccc2ncc(=O)n3c2n1C[C@H]3CN1CCC(NCc2cc3c(cn2)OCCC3)CC1 | – | – | – | – | – | inhibition [12]: inactive; inhibition [13]: Active |
| COc1ccc2nccc(CC[C@H]3OC[C@H](NC(=O)C4COc5ccccc5O4)CO3)c2c1 (stereo not given in full) | > 64 | > 64 | – | > 64 | > 64 | – |
| COc1ccc2nccc(CC[C@H]3OC[C@H](NC(=O)c4cccnc4)CO3)c2c1 | 128 (≈ 325 µM) | 256 (≈ 651 µM) | – | 128 (≈ 325 µM) | 128 (≈ 325 µM) | – |
| COc1ccc2nccc(CC[C@H]3OC[C@H](NC(=O)c4ccc5c(c4)OCCO5)CO3)c2c1 | 1 (≈ 2.22 µM) | 1 (≈ 2.22 µM) | 3700 | 0.5 (≈ 1.11 µM) | > 32 | IC50 [14]: > 200000 nM; inhibition [15]: inactive; inhibition [5]: inactive; inhibition [16]: Dose-dependent effect; inhibition [7]: Active; IC50 [11]: > 100000 nM |
| COc1ccc2nccc(CC[C@H]3OC[C@H](NC(=O)C4CCNCC4)CO3)c2c1 | > 64 | > 64 | – | > 64 | > 64 | – |
| COc1ccc2nccc(CC[C@H]3OC[C@H](NC(=O)c4ccc5c(n4)NC(=O)CO5)CO3)c2c1 | 0.125 (≈ 0.269 µM) | 0.125 (≈ 0.269 µM) | 40 | 0.125 (≈ 0.269 µM) | > 64 | IC50 [14]: 190 nM; INH [8]: >200 µM; INH [9]: >200 µM; INH [11]: > 12 µM |
| COc1ccc2nccc(CC[C@H]3OC[C@H](NC(=O)[C@H]4CC[C@H](C)CC4)CO3)c2c1 | 8 (≈ 19.4 µM) | 4 (≈ 9.7 µM) | – | 8 (≈ 19.4 µM) | > 32 | – |
| COc1ccc2nccc(CC[C@H]3OC[C@H](NC(=O)c4ccc(C)cc4)CO3)c2c1 | 1 (≈ 2.46 µM) | 1 (≈ 2.46 µM) | 410 | 2 (≈ 4.92 µM) | > 32 | IC50 [3]: Not Active; inhibition [5]: inactive; inhibition [7]: Active; INH [8]: 18 µM; INH [9]: 17 µM; INH [11]: > 30 µM; inhibition (INH) [17]: Not Active |
| COc1ccc2nccc(CC[C@H]3OC[C@H](NC(=O)c4ccc5c(n4)NC(=O)CS5)CO3)c2c1 | 0.03 (≈ 0.0624 µM) | 0.06 (≈ 0.125 µM) | 170 | 0.03 (≈ 0.0624 µM) | > 64 | IC50 [14]: 300 nM; INH [8]: >200 µM; INH [9]: >200 µM; INH [11]: > 3 µM |
| COc1ccc2nccc(CC[C@H]3OC[C@H](NC(=O)c4ccccc4Cl)CO3)c2c1 | > 256 | 256 (≈ 600 µM) | – | > 256 | > 256 | – |
| COc1ccc2nccc(CC[C@H]3OC[C@H](NC(=O)C4COc5ccccc5C4)CO3)c2c1 (stereo not given in full) | > 64 | > 64 | – | > 64 | > 64 | – |
| COc1ccc2nccc(CC[C@H]3OC[C@H](NC(=O)C4CCCCC4)CO3)c2c1 | 8 (≈ 20.1 µM) | 8 (≈ 20.1 µM) | – | 8 (≈ 20.1 µM) | 32 (≈ 80.3 µM) | – |
| COc1ccc2nccc(CC[C@H]3OC[C@H](NC(=O)C4Cc5ccccc5CO4)CO3)c2c1 (stereo not given in full) | > 64 | > 64 | – | > 64 | > 64 | – |
| COc1ccc2nccc(CC[C@H]3OC[C@H](NC(=O)c4ccc5c(c4)NC(=O)CO5)CO3)c2c1 | 0.25 (≈ 0.539 µM) | 0.25 (≈ 0.539 µM) | 60 | 0.5 (≈ 1.08 µM) | > 64 | IC50 [14]: 890 nM; INH [8]: >200 µM; INH [9]: >200 µM |
| COc1ccc2nccc(CC[C@H]3OC[C@H](NC(=O)C4CCN(C)CC4)CO3)c2c1 | > 64 | > 64 | – | > 64 | > 64 | – |
| COc1ccc2nccc(CC[C@H]3OC[C@H](NC(=O)c4ccc(Cl)cc4)CO3)c2c1 | 1 (≈ 2.34 µM) | 1 (≈ 2.34 µM) | 610 | 2 (≈ 4.68 µM) | > 32 | IC50 [3]: Not Active; inhibition [5]: inactive; inhibition [7]: Active; INH [8]: 10 µM; INH [9]: 11 µM; INH [11]: 11 µM; inhibition (INH) [17]: Not Active |

| Compound | MIC [1] [µg/mL] | MIC [2] [µg/mL] | IC50 [4] [nM] | MIC [6] [µg/mL] | MIC [10] [µg/mL] | further results |
| --- | --- | --- | --- | --- | --- | --- |
| COc1ccc2nccc(CC[C@H]3OC[C@H](NC(=O)c4ccc(OC(F)(F)F)cc4)CO3)c2c1 | 1 (≈ 2.1 µM) | 0.5 (≈ 1.05 µM) | 1400 | 2 (≈ 4.2 µM) | > 32 | IC50 [3]: Not Active; inhibition [5]: inactive; inhibition [7]: Active; INH [8]: 11 µM; INH [9]: 9 µM; INH [11]: > 10 µM; inhibition (INH) [17]: Not Active |
| COc1ccc2nccc(CC[C@H]3OC[C@H](NC(=O)c4ccccn4)CO3)c2c1 | > 256 | > 256 | – | > 256 | > 256 | – |
| COc1ccc2nccc(CC[C@H]3OC[C@H](NC(=O)c4ccc(C(C)(C)C)cc4)CO3)c2c1 | 1 (≈ 2.23 µM) | 0.25 (≈ 0.557 µM) | 1300 | 1 (≈ 2.23 µM) | 2 (≈ 4.46 µM) | IC50 [14]: > 200000 nM; inhibition [5]: inactive; inhibition [7]: Active; INH [8]: 8.4 µM; INH [9]: 8.8 µM; INH [11]: 5.2 µM; inhibition (INH) [17]: Not Active |
| O=C(O)c1cn(C2CC2)c2cc(N3CCNCC3)c(F)cc2c1=O | – | – | – | – | – | inhibition [18]: Active |
| COc1ccc2nccc(CC[C@H]3OC[C@H](NC(=O)[C@H]4CC[C@@H](O)CC4)CO3)c2c1 | > 64 | > 64 | – | > 64 | > 64 | – |
| COc1ccc2nccc(CC[C@H]3OC[C@H](NC(=O)[C@H]4CC[C@H](N)CC4)CO3)c2c1 | > 64 | > 64 | – | > 64 | > 64 | – |
| COc1ccc(C(=O)N[C@H]2CO[C@H](CCc3ccnc4ccc(OC)cc34)OC2)cc1 | 8 (≈ 18.9 µM) | 4 (≈ 9.47 µM) | 3900 | 16 (≈ 37.9 µM) | 32 (≈ 75.7 µM) | IC50 [14]: 106000 nM; inhibition (INH) [17]: Not Active |
| COc1ccc2nccc(CC[C@H]3OC[C@H](NC(=O)c4ccc(C#N)cc4)CO3)c2c1 | > 8 | > 8 | – | – | – | – |
| COc1ccc2nccc(CC[C@H]3OC[C@H](NC(=O)[C@H]4CC[C@H](O)CC4)CO3)c2c1 | > 64 | > 64 | – | > 64 | > 64 | – |
| COc1ccc2nccc(CC[C@H]3OC[C@H](NC(=O)C4(C)CCCCC4)CO3)c2c1 | > 64 | > 64 | – | > 64 | > 64 | – |
| COc1ccc2nccc(CC[C@H]3OC[C@H](NC(=O)c4ccc(C(F)(F)F)cc4)CO3)c2c1 | ≤ 0.5 | 0.25 (≈ 0.543 µM) | 1100 | ≤ 0.5 | > 64 | IC50 [14]: > 200000 nM; inhibition [5]: inactive; inhibition [7]: Active; INH [8]: 6.8 µM; INH [9]: 8.9 µM; INH [11]: > 30 µM; inhibition (INH) [17]: Not Active |
| COc1ccc2nccc(CC[C@H]3OC[C@H](NC(=O)c4ccc(Cl)c(Cl)c4)CO3)c2c1 | 0.125 (≈ 0.271 µM) | 0.125 (≈ 0.271 µM) | 590 | 0.5 (≈ 1.08 µM) | > 32 | IC50 [14]: > 200000 nM; inhibition [5]: inactive; inhibition [7]: Active |
| COc1ccc2nccc(CC[C@H]3OC[C@H](NC(=O)[C@H]4CC[C@@H](N)CC4)CO3)c2c1 | > 64 | > 64 | – | > 64 | > 64 | – |
| COc1ccc2nccc(CC[C@H]3OC[C@H](NC(=O)CC4CCCCC4)CO3)c2c1 | > 64 | > 64 | – | > 64 | > 64 | – |
| COc1ccc2nccc(CC[C@H]3OC[C@H](NC(=O)c4ccccc4)CO3)c2c1 | 8 (≈ 20.4 µM) | 8 (≈ 20.4 µM) | – | 4 (≈ 10.2 µM) | > 256 | – |
| COc1ccc2nccc(CC[C@H]3OC[C@H](NC(=O)c4ccc(F)cc4)CO3)c2c1 | > 256 | > 256 | – | > 256 | > 256 | – |
